This is an account of results in ChEMBL document CHEMBL2062362, “Bioactive 3,4-seco-Triterpenoids from the Fruits of Acanthopanax sessiliflorus” (J Nat Prod, 2012).

For data set [1], the system named is HCT-116. The data set is described as follows: Cytotoxicity against human HCT116 cells by MTT assay. Type of data set: functional, cell-based.
Data set [2] concerns MCF7. The data set is described as follows: Cytotoxicity against human MCF7 cells by MTT assay. Type of data set: functional, cell-based. On the technique in general: Formazan colour is commonly taken as a measure of viable cells.
For data set [3], the system named is SK-BR-3. Nature of the data set: Cytotoxicity against human SKBR3 cells by MTT assay. Type of data set: functional, cell-based.
Data set [4] concerns SK-OV-3. The data set is described as follows: Cytotoxicity against human SKOV3 cells by MTT assay. Type of data set: functional, cell-based.
Data set [5] concerns HeLa. Nature of the data set: Cytotoxicity against human HeLa cells by MTT assay. Type of data set: functional, cell-based.
Data set [6] deals with HepG2. Nature of the data set: Cytotoxicity against human HepG2 cells by MTT assay. Type of data set: functional, cell-based.
Data set [7] deals with SK-MEL-5. The data set is described as follows: Cytotoxicity against human SK-MEL-5 cells by MTT assay. Type of data set: functional, cell-based.
Data set [8] has as its system RAW264.7. The data set is described as follows: Antiinflammatory activity in mouse RAW264.7 cells assessed as inhibition of LPS-stimulated NO production pretreated for 30 mins before LPS challenge measured after 24 hrs by Griess reagent. In general terms: The Griess reaction detects nitrite, a stable product of nitric oxide.
Data set [9] can be described thus: Cytotoxicity against mouse RAW264.7 cells assessed as cell viability after 24 hrs by MTT assay. Conditions: read-out: Activity. Set-up: concentration or dose not given beside the values. Type of data set: cell-based. Summed up: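 The same LPS-stimulated RAW 264.7 cultures (1 × 10⁴ cells/well) were pretreated with samples for 30 min, then given LPS at 1 μg/mL for 24 h. Viability was assessed by MTT reduction and expressed as a percentage of the LPS-only group. Data are means ± SD of three independent experiments.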

Broadly, the IC50 is the concentration needed to halve the response being measured. In the case of `C=C(C)[C@@H]1C[C@H](O)[C@]2(C(=O)O[C@@H]3O[C@H](CO[C@@H]4O[C@H](CO)[C@@H](O[C@@H]5O[C@@H](C)[C@H](O)[C@@H](O)[C@H]5O)[C@H](O)[C@H]4O)[C@@H](O)[C@H](O)[C@H]3O)CC[C@]3(C)[C@H](C[C@H]4OC(=O)C[C@@H](O)[C@]5(C)[C@@H]4[C@@]3(C)CC[C@H]5C(=C)C)[C@@H]12`, the IC50 in data set [1], in [2], in data set [3], in [4], in [5] and in data set [6] was greater than 10 µM throughout. In addition, the results for the IC50 in data set [7] and in data set [8] were greater than 10 µM and greater than 50 µM, respectively.

In the case of `C=C(C)[C@@H]1C[C@H](O)[C@]2(C(=O)O[C@@H]3O[C@H](CO)[C@@H](O)[C@H](O)[C@H]3O)CC[C@]3(C)[C@H](CC[C@@H]4[C@@]5(C)[C@@H](CC(=O)O)OC(C)(C)[C@@H]5CC[C@]43C)[C@@H]12` [ACANTHOSESSILIOSIDE E], the IC50 in [1], in data set [2], in [3], in [4], in data set [5] and in [6] was greater than 10 µM throughout. The figures for the IC50 in [7] and in [8] were greater than 10 µM and greater than 50 µM, respectively.

Take `CC(=O)O[C@H]1C(=O)[C@@]2(C)[C@H]([C@H](OC(=O)c3ccccc3)[C@]3(O)C[C@H](OC(=O)[C@H](O)[C@@H](NC(=O)c4ccccc4)c4ccccc4)C(C)=C1C3(C)C)[C@]1(OC(C)=O)CO[C@@H]1C[C@@H]2O` [PACLITAXEL]: the IC50 turned out to be 0.05 µM in data set [1]; 0.9 µM in [2]; 0.11 µM in data set [3]; 0.4 µM in [4]; 0.15 µM in data set [7].

In the case of `C=C(C)[C@@H]1C[C@H](O)[C@]2(C(=O)O)CC[C@]3(C)[C@H](C[C@@H](O)[C@@H]4[C@@]5(C)[C@@H](CC(=O)O)OC(C)(C)[C@@H]5CC[C@]43C)[C@@H]12`, the IC50 in [1], in [2], in [3], in [4], in [5] and in data set [6] was greater than 10 µM throughout. For the same compound, the concentration for half-maximal inhibition (IC50) in data set [7] is greater than 10 µM; in data set [8] it was greater than 50 µM.

Turning to `C=C(C)[C@@H]1CC[C@]2(C(=O)O)CC[C@]3(C)[C@H](CC[C@@H]4[C@@]5(C)[C@@H](CC(=O)O[C@@H]6O[C@H](CO)[C@@H](O)[C@H](O)[C@H]6O)OC(C)(C)[C@@H]5CC[C@]43C)[C@@H]12` [ACANTHOSESSILIOSIDE D], the viability at 24 h in data set [9] amounted to 95.2%. For the same compound, the IC50 in data set [1], in data set [2], in data set [3], in [4], in data set [5] and in [6] was greater than 10 µM throughout. Further, the results for the half-inhibitory concentration (IC50) in data set [7] and in data set [8] were greater than 10 µM and 11.9 µM, respectively.

Turning to `C=C(C)[C@@H]1C[C@H](O)[C@]2(C(=O)O)CC[C@]3(C)[C@H](C[C@H]4OC(=O)C[C@@H](O)[C@]5(C)[C@@H]4[C@@]3(C)CC[C@H]5C(=C)C)[C@@H]12`, the IC50 in data set [1], in data set [2], in data set [3], in data set [4], in data set [5] and in data set [6] was greater than 10 µM in each case. The IC50 in data set [7] is greater than 10 µM; in data set [8] it was greater than 50 µM.

As for `C=C(C)[C@@H]1C[C@H](O)[C@]2(C(=O)O[C@@H]3O[C@H](CO)[C@@H](O)[C@H](O)[C@H]3O)CC[C@]3(C)[C@H](C[C@@H](O)[C@@H]4[C@@]5(C)[C@@H](CC(=O)OC)OC(C)(C)[C@@H]5CC[C@]43C)[C@@H]12` [ACANTHOSESSILIOSIDE C], the half-maximal inhibitory concentration (IC50) in [1], in [2], in [3], in data set [4], in [5] and in data set [6] was greater than 10 µM throughout. Further, the IC50 is greater than 10 µM in [7] and greater than 50 µM in [8].

Consider `C=C(C)[C@@H]1CC[C@]2(C(=O)O[C@@H]3O[C@H](CO[C@@H]4O[C@H](CO)[C@@H](O[C@@H]5O[C@@H](C)[C@H](O)[C@@H](O)[C@H]5O)[C@H](O)[C@H]4O)[C@@H](O)[C@H](O)[C@H]3O)CC[C@]3(C)[C@H](C[C@H]4OC(=O)C[C@@H](O)[C@]5(C)[C@@H]4[C@@]3(C)CC[C@H]5C(=C)C)[C@@H]12` [CHIISANOSIDE], for which the IC50 in data set [1] is less than 10 µM; in data set [2], less than 10 µM; in data set [3], less than 10 µM; in data set [4] it was less than 10 µM; in data set [5], greater than 10 µM; in data set [6] it was greater than 10 µM. For the same compound, the half-maximal inhibitory concentration (IC50) in data set [7] was less than 10 µM; in data set [8] it was greater than 50 µM.

For the compound `N=C(N)NN` [PIMAGEDINE], the viability at 24 h in data set [9] was 84.6%. Further, the IC50 in data set [8] amounted to 6.5 µM.

Regarding `C=C(C)[C@@H]1C[C@H](O)[C@]2(C(=O)O[C@@H]3O[C@H](CO)[C@@H](O)[C@H](O)[C@H]3O)CC[C@]3(C)[C@H](C[C@H]4OC(=O)C[C@@H](O)[C@]5(C)[C@@H]4[C@@]3(C)CC[C@H]5C(=C)C)[C@@H]12` [ACANTHOSESSILIOSIDE F], the IC50 in [1], in data set [2], in data set [3], in [4], in data set [5] and in data set [6] was greater than 10 µM throughout. Moreover, the IC50 in data set [7] is greater than 10 µM; in [8], greater than 50 µM.

Turning to `C=C(C)[C@@H]1CC[C@]2(C(=O)O[C@@H]3O[C@H](CO)[C@@H](O)[C@H](O)[C@H]3O)CC[C@]3(C)[C@H](C[C@@H](O)[C@@H]4[C@@]5(C)[C@@H](CC(=O)OC)OC(C)(C)[C@@H]5CC[C@]43C)[C@@H]12` [ACANTHOSESSILIOSIDE B], the viability at 24 h in data set [9] worked out at 93%. Besides, the IC50 in [1], in [2], in data set [3], in data set [4], in data set [5] and in data set [6] was greater than 10 µM throughout. Also, the concentration for half-maximal inhibition (IC50) is greater than 10 µM in [7] and 20.6 µM in [8].

On to `C=C(C)[C@@H]1CC[C@]2(C(=O)O)CC[C@]3(C)[C@H](C[C@@H](O)[C@@H]4[C@@]5(C)[C@@H](CC(=O)OC)OC(C)(C)[C@@H]5CC[C@]43C)[C@@H]12` [ACANTHOSESSILIGENIN II], for which, in [9], the viability at 24 h is 91.1%. Further, the IC50 in data set [1], in data set [2], in data set [3], in data set [4], in [5] and in data set [6] was greater than 10 µM throughout. Further, the IC50 in [7] is greater than 10 µM; in [8], 47 µM.

Regarding `C=C(C)[C@@H]1CC[C@]2(C(=O)O[C@@H]3O[C@H](CO[C@@H]4O[C@H](CO)[C@@H](O)[C@H](O)[C@H]4O)[C@@H](O)[C@H](O)[C@H]3O)CC[C@]3(C)[C@H](C[C@H]4OC(=O)C[C@@H](O)[C@]5(C)[C@@H]4[C@@]3(C)CC[C@H]5C(=C)C)[C@@H]12`, the half-maximal inhibitory concentration (IC50) in data set [1], in data set [2], in data set [3], in data set [4], in data set [5] and in [6] was greater than 10 µM each time. Also, the IC50 is greater than 10 µM in [7] and greater than 50 µM in data set [8].

In the case of `C=C(C)[C@@H]1C[C@H](O)[C@]2(C(=O)O)CC[C@]3(C)[C@H](CC[C@@H]4[C@@](C)(CCC(=O)OC)[C@H](C(=C)C)CC[C@]43C)[C@@H]12` [ACANTHOSESSILIGENIN I], in [9], the viability at 24 h was found to be 88.8%. Also, the IC50 in [1], in data set [2], in data set [3], in data set [4], in [5] and in data set [6] was greater than 10 µM throughout. Also, the IC50 in data set [7] is greater than 10 µM; in [8], 11.3 µM.

For the compound `C=C(C)[C@@H]1CC[C@]2(C(=O)O[C@@H]3O[C@H](CO)[C@@H](O)[C@H](O)[C@H]3O)CC[C@]3(C)[C@H](CC[C@@H]4[C@@](C)(CCC(=O)O)[C@H](C(=C)C)CC[C@]43C)[C@@H]12` [ACANTHOSESSILIOSIDE A], the viability at 24 h in data set [9] was found to be 93.5%. The IC50 in [1], in data set [2], in [3], in data set [4], in [5] and in [6] was greater than 10 µM each time. Moreover, the IC50 in data set [7] is greater than 10 µM; in [8], 18.3 µM.
